Measurements published in ChEMBL document CHEMBL4431340, “Pyridyl-alanine as a Hydrophilic, Aromatic Element in Peptide Structural Optimization” (J Med Chem, 2016).
Activity calls are given as the source filed them. No cut-off for these calls is given here. Non-standard residues stand in square brackets, D forms with d. Residues, ends and D or L forms follow the SMILES beside them. 3Pal = N[C@@H](Cc1cccnc1)C(=O)O; Aib = CC(C)(N)C(=O)O

Experiments:
Rattus norvegicus [1] = test: Antihypoglycemic activity in lean Wistar rat assessed as prevention of insulin-induced glucose reduction at 15 nmol/kg, ip after 30 mins by glucometer; type: functional, organism-based
How it was run: (§1)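 Lean rats received a fixed insulin dose chosen to induce hypoglycemia, together with peptide or vehicle. Blood glucose was followed for 60 min after administration. Groups were compared by one-way ANOVA with Dunnett's test against the insulin group, with P < 0.05 taken as significant.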

Rattus norvegicus [2] = test: Antihypoglycemic activity in lean Wistar rat assessed as prevention of insulin-induced glucose reduction at 15 nmol/kg, ip after 60 mins by glucometer; type: functional, organism-based; how it was run: as §1
Rattus norvegicus [3] = test: Hyperglycemic activity in lean Wistar rat assessed as elevation of plasma glucose levels at 10 nmol/kg, ip after 120 mins in absence of insulin by glucometer; type: functional, organism-based
[4] = Aqueous solubility of the compound in PBS at 1 to 10 mg/ml assessed as precipitate formation at pH 7 at 4 degC after 7 days; type: physicochemical; settings: buffer, pH 7, 168 h
[5] = Aqueous solubility of the compound in PBS assessed as precipitate formation at pH 7 after 1 hr; settings: buffer, pH 7, 1 h
[6] = biological target: Glucagon receptor (Homo sapiens) (UniProt P47871); test: Activation of glucagon receptor (unknown origin) transfected in HEK293 cells co-transfected with luciferase reporter gene linked CRE element assessed as compound EC50 preincubated in PBS buffer for 4 weeks at elevated temperature and pH 7 followed by protein addition measured after 5 hrs in presence of luclite substrate by liquid scintillation counting relative to control; type: functional, cell-based
Sequence of Glucagon receptor (Homo sapiens) (P47871 whole entry): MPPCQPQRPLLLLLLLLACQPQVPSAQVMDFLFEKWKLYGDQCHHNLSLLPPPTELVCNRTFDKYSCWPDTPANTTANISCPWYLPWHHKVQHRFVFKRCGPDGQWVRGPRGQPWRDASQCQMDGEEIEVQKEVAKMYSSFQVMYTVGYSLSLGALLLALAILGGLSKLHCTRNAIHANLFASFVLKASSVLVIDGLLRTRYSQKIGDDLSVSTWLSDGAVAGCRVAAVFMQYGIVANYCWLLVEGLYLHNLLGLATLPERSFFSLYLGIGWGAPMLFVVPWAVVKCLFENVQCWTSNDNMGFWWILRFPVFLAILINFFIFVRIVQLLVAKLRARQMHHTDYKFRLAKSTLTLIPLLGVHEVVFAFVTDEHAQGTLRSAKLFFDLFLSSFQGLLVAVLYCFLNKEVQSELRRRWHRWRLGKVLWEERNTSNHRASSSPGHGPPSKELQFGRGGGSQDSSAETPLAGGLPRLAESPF
How it was run: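 Analog incubated at 2.0 mg/mL in 50 mM sodium phosphate, 150 mM NaCl at pH 7 (also pH 5, 6), 37 °C, stirred at 200 rpm for 1 and 4 weeks. T=0 reference kept at -45 °C. […] Cells exposed to serial dilutions for 5 h at 37 °C, then LucLite luminescence read. Reported as percent change in EC50.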

Sus scrofa = test: Antihypoglycemic activity in diabetic Yucatan pig assessed as prevention of insulin detemir-induced blood glucose reduction at 10 nmol/kg, sc administered 240 mins post insulin detemir challenge measured during compound dosing by glucometer

Molecule | solubility [4] | solubility [5] [mg/mL] | also measured
GLUCAGON |  |  | Activity (Rattus norvegicus [1]): inactive; Activity (Rattus norvegicus [2]): Active; Activity (Rattus norvegicus [3]): Active
CSCC[C@H](NC(=O)[C@H](CC(C)C)NC(=O)[C@H](Cc1c[nH]c2ccccc12)NC(=O)[C@H](CCC(N)=O)NC(=O)[C@@H](NC(=O)[C@H](Cc1ccccc1)NC(=O)[C@H](CC(=O)O)NC(=O)[C@H](CCC(N)=O)NC(=O)[C@H](C)NC(=O)[C@H](CCCNC(=N)N)NC(=O)[C@H](CCCNC(=N)N)NC(=O)C(C)(C)NC(=O)[C@H](CC(=O)O)NC(=O)[C@H](CC(C)C)NC(=O)[C@H](Cc1ccncc1)NC(=O)[C@H](CCCCN)NC(=O)[C@H](CO)NC(=O)[C@H](Cc1ccncc1)NC(=O)[C@H](CC(=O)O)NC(=O)[C@H](CO)NC(=O)[C@@H](NC(=O)[C@H](Cc1ccncc1)NC(=O)[C@@H](NC(=O)CNC(=O)[C@H](CCC(N)=O)NC(=O)[C@H](CO)NC(=O)[C@@H](N)Cc1cnc[nH]1)[C@@H](C)O)[C@@H](C)O)C(C)C)C(=O)N[C@@H](CC(N)=O)C(=O)N[C@H](C(=O)O)[C@@H](C)O | Soluble | > 15 | 
CSCC[C@H](NC(=O)[C@H](CC(C)C)NC(=O)[C@H](Cc1c[nH]c2ccccc12)NC(=O)[C@H](CCC(N)=O)NC(=O)[C@@H](NC(=O)[C@H](Cc1ccccc1)NC(=O)[C@H](CC(=O)O)NC(=O)[C@H](CCC(N)=O)NC(=O)[C@H](C)NC(=O)[C@H](CCCNC(=N)N)NC(=O)[C@H](CCCNC(=N)N)NC(=O)C(C)(C)NC(=O)[C@H](CC(=O)O)NC(=O)[C@H](CC(C)C)NC(=O)[C@H](Cc1ccncc1)NC(=O)[C@H](CCCCN)NC(=O)[C@H](CO)NC(=O)[C@H](Cc1ccc(O)cc1)NC(=O)[C@H](CC(=O)O)NC(=O)[C@H](CO)NC(=O)[C@@H](NC(=O)[C@H](Cc1ccccc1)NC(=O)[C@@H](NC(=O)CNC(=O)[C@H](CCC(N)=O)NC(=O)[C@H](CO)NC(=O)[C@@H](N)Cc1cnc[nH]1)[C@@H](C)O)[C@@H](C)O)C(C)C)C(=O)N[C@@H](CC(N)=O)C(=O)N[C@H](C(=O)O)[C@@H](C)O |  | > 1 | 
CSCC[C@H](NC(=O)[C@H](CC(C)C)NC(=O)[C@H](Cc1c[nH]c2ccccc12)NC(=O)[C@H](CCC(N)=O)NC(=O)[C@@H](NC(=O)[C@H](Cc1ccccc1)NC(=O)[C@H](CC(=O)O)NC(=O)[C@H](CCC(N)=O)NC(=O)[C@H](C)NC(=O)[C@H](CCCNC(=N)N)NC(=O)[C@H](CCCNC(=N)N)NC(=O)C(C)(C)NC(=O)[C@H](CC(=O)O)NC(=O)[C@H](CC(C)C)NC(=O)[C@H](Cc1ccc(O)cc1)NC(=O)[C@H](CCCCN)NC(=O)[C@H](CO)NC(=O)[C@H](Cc1ccc(O)cc1)NC(=O)[C@H](CC(=O)O)NC(=O)[C@H](CO)NC(=O)[C@@H](NC(=O)[C@H](Cc1cccnc1)NC(=O)[C@@H](NC(=O)CNC(=O)[C@H](CCC(N)=O)NC(=O)[C@H](CO)NC(=O)[C@@H](N)Cc1cnc[nH]1)[C@@H](C)O)[C@@H](C)O)C(C)C)C(=O)N[C@@H](CC(N)=O)C(=O)N[C@H](C(=O)O)[C@@H](C)O |  | > 1 | 

Now from value to molecule, other results behind:

solubility [4] | solubility [5] [mg/mL] | Molecule | also measured
Soluble | > 15 | CSCC[C@H](NC(=O)[C@H](CC(C)C)NC(=O)[C@H](Cc1c[nH]c2ccccc12)NC(=O)[C@H](CCC(N)=O)NC(=O)[C@@H](NC(=O)[C@H](Cc1cccnc1)NC(=O)[C@H](CC(=O)O)NC(=O)[C@H](CCC(N)=O)NC(=O)[C@H](C)NC(=O)[C@H](CCCNC(=N)N)NC(=O)[C@H](CCCNC(=N)N)NC(=O)C(C)(C)NC(=O)[C@H](CC(=O)O)NC(=O)[C@H](CC(C)C)NC(=O)[C@H](Cc1cccnc1)NC(=O)[C@H](CCCCN)NC(=O)[C@H](CO)NC(=O)[C@H](Cc1cccnc1)NC(=O)[C@H](CC(=O)O)NC(=O)[C@H](CO)NC(=O)[C@@H](NC(=O)[C@H](Cc1cccnc1)NC(=O)[C@@H](NC(=O)CNC(=O)[C@H](CCC(N)=O)NC(=O)[C@H](CO)NC(=O)[C@@H](N)Cc1cnc[nH]1)[C@@H](C)O)[C@@H](C)O)C(C)C)C(=O)N[C@@H](CC(N)=O)C(=O)N[C@H](C(=O)O)[C@@H](C)O (H-HSQGT[3Pal]TSD[3Pal]SK[3Pal]LD[Aib]RRAQD[3Pal]VQWLMNT-OH) | 
 | > 15 | CSCC[C@H](NC(=O)[C@H](CC(C)C)NC(=O)[C@H](Cc1c[nH]c2ccccc12)NC(=O)[C@H](CCC(N)=O)NC(=O)[C@@H](NC(=O)[C@H](Cc1ccccc1)NC(=O)[C@H](CC(=O)O)NC(=O)[C@H](CCC(N)=O)NC(=O)[C@H](C)NC(=O)[C@H](CCCNC(=N)N)NC(=O)[C@H](CCCNC(=N)N)NC(=O)C(C)(C)NC(=O)[C@H](CC(=O)O)NC(=O)[C@H](CC(C)C)NC(=O)[C@H](Cc1cccnc1)NC(=O)[C@H](CCCCN)NC(=O)[C@H](CO)NC(=O)[C@H](Cc1cccnc1)NC(=O)[C@H](CC(=O)O)NC(=O)[C@H](CO)NC(=O)[C@@H](NC(=O)[C@H](Cc1ccccc1)NC(=O)[C@@H](NC(=O)CNC(=O)[C@H](CCC(N)=O)NC(=O)[C@H](CO)NC(=O)[C@@H](N)Cc1cnc[nH]1)[C@@H](C)O)[C@@H](C)O)C(C)C)C(=O)N[C@@H](CC(N)=O)C(=O)N[C@H](C(=O)O)[C@@H](C)O | 
 | > 1 | CSCC[C@H](NC(=O)[C@H](CC(C)C)NC(=O)[C@H](Cc1c[nH]c2ccccc12)NC(=O)[C@H](CCC(N)=O)NC(=O)[C@@H](NC(=O)[C@H](Cc1ccccc1)NC(=O)[C@H](CC(=O)O)NC(=O)[C@H](CCC(N)=O)NC(=O)[C@H](C)NC(=O)[C@H](CCCNC(=N)N)NC(=O)[C@H](CCCNC(=N)N)NC(=O)C(C)(C)NC(=O)[C@H](CC(=O)O)NC(=O)[C@H](CC(C)C)NC(=O)[C@H](Cc1ccc(O)cc1)NC(=O)[C@H](CCCCN)NC(=O)[C@H](CO)NC(=O)[C@H](Cc1cccnc1)NC(=O)[C@H](CC(=O)O)NC(=O)[C@H](CO)NC(=O)[C@@H](NC(=O)[C@H](Cc1ccccc1)NC(=O)[C@@H](NC(=O)CNC(=O)[C@H](CCC(N)=O)NC(=O)[C@H](CO)NC(=O)[C@@H](N)Cc1cnc[nH]1)[C@@H](C)O)[C@@H](C)O)C(C)C)C(=O)N[C@@H](CC(N)=O)C(=O)N[C@H](C(=O)O)[C@@H](C)O | 
Soluble | > 15 | CSCC[C@H](NC(=O)[C@H](CC(C)C)NC(=O)[C@H](Cc1c[nH]c2ccccc12)NC(=O)[C@H](CCC(N)=O)NC(=O)[C@@H](NC(=O)[C@H](Cc1ccccc1)NC(=O)[C@H](CC(=O)O)NC(=O)[C@H](CCC(N)=O)NC(=O)[C@H](C)NC(=O)[C@H](CCCNC(=N)N)NC(=O)[C@H](CCCNC(=N)N)NC(=O)C(C)(C)NC(=O)[C@H](CC(=O)O)NC(=O)[C@H](CC(C)C)NC(=O)[C@H](Cc1cccnc1)NC(=O)[C@H](CCCCN)NC(=O)[C@H](CO)NC(=O)[C@H](Cc1cccnc1)NC(=O)[C@H](CC(=O)O)NC(=O)[C@H](CO)NC(=O)[C@@H](NC(=O)[C@H](Cc1cccnc1)NC(=O)[C@@H](NC(=O)CNC(=O)[C@H](CCC(N)=O)NC(=O)[C@H](CO)NC(=O)[C@@H](N)Cc1cnc[nH]1)[C@@H](C)O)[C@@H](C)O)C(C)C)C(=O)N[C@@H](CC(N)=O)C(=O)N[C@H](C(=O)O)[C@@H](C)O | Activity (Rattus norvegicus [1]): inactive; Activity (Rattus norvegicus [2]): Active; Activity (Rattus norvegicus [3]): Active; Activity [6]: 82%; Activity (Sus scrofa): Active
 | > 1 | CSCC[C@H](NC(=O)[C@H](CC(C)C)NC(=O)[C@H](Cc1c[nH]c2ccccc12)NC(=O)[C@H](CCC(N)=O)NC(=O)[C@@H](NC(=O)[C@H](Cc1ccccc1)NC(=O)[C@H](CC(=O)O)NC(=O)[C@H](CCC(N)=O)NC(=O)[C@H](C)NC(=O)[C@H](CCCNC(=N)N)NC(=O)[C@H](CCCNC(=N)N)NC(=O)C(C)(C)NC(=O)[C@H](CC(=O)O)NC(=O)[C@H](CC(C)C)NC(=O)[C@H](Cc1cccnc1)NC(=O)[C@H](CCCCN)NC(=O)[C@H](CO)NC(=O)[C@H](Cc1ccc(O)cc1)NC(=O)[C@H](CC(=O)O)NC(=O)[C@H](CO)NC(=O)[C@@H](NC(=O)[C@H](Cc1ccccc1)NC(=O)[C@@H](NC(=O)CNC(=O)[C@H](CCC(N)=O)NC(=O)[C@H](CO)NC(=O)[C@@H](N)Cc1cnc[nH]1)[C@@H](C)O)[C@@H](C)O)C(C)C)C(=O)N[C@@H](CC(N)=O)C(=O)N[C@H](C(=O)O)[C@@H](C)O | 
Soluble | > 15 | CSCC[C@H](NC(=O)[C@H](CC(C)C)NC(=O)[C@H](Cc1c[nH]c2ccccc12)NC(=O)[C@H](CCC(N)=O)NC(=O)[C@@H](NC(=O)[C@H](Cc1ccccc1)NC(=O)[C@H](CC(=O)O)NC(=O)[C@H](CCC(N)=O)NC(=O)[C@H](C)NC(=O)[C@H](CCCNC(=N)N)NC(=O)[C@H](CCCNC(=N)N)NC(=O)C(C)(C)NC(=O)[C@H](CC(=O)O)NC(=O)[C@H](CC(C)C)NC(=O)[C@H](Cc1ccncc1)NC(=O)[C@H](CCCCN)NC(=O)[C@H](CO)NC(=O)[C@H](Cc1ccncc1)NC(=O)[C@H](CC(=O)O)NC(=O)[C@H](CO)NC(=O)[C@@H](NC(=O)[C@H](Cc1ccccc1)NC(=O)[C@@H](NC(=O)CNC(=O)[C@H](CCC(N)=O)NC(=O)[C@H](CO)NC(=O)[C@@H](N)Cc1cnc[nH]1)[C@@H](C)O)[C@@H](C)O)C(C)C)C(=O)N[C@@H](CC(N)=O)C(=O)N[C@H](C(=O)O)[C@@H](C)O | 
